ChEMBL document CHEMBL1128578, “Synthesis and cytotoxicity of novel lignans” (J Med Chem, 1995)

What was measured:
GLC4 cell line [1] = test: Cytotoxic effect against GLC4 (human small cell lung carcinoma cell line) using the microculture tetrazolium (MTT) assay based on 2 hr incubation; format: functional
Method in brief: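 GLC4 SCLC cells (suspension, RPMI 1640 + 10% heat-inactivated FCS, 37 °C, 5% CO2), exponential phase, >90% viable; 3750 cells/well. Compounds diluted from 200× DMSO stocks (≤0.25% DMSO final), up to 100 μM; exposed 2 h, washed three times, then cultured 4 days. MTT 3 h 45 min, formazan in DMSO, A520; IC50 from % growth inhibition, triplicate separate experiments.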

GLC4 cell line [2] = test: Cytotoxic effect against GLC4 (human small cell lung carcinoma cell line) using the microculture tetrazolium (MTT) assay based on continuous incubation; format: functional
Method in brief: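 GLC4 cells in exponential growth (>90% viable by trypan blue) seeded at 3750/well in RPMI 1640 + 10% FCS; compounds from 200× DMSO stocks, final DMSO ≤0.25%, top concentration 100 μM, present continuously for 4 days at 37 °C, 5% CO2. MTT added for 3 h 45 min, formazan dissolved in DMSO, absorbance 520 nm; IC50 = 50% growth inhibition; n=3 separate experiments.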

| Molecule | IC50 (GLC4 cell line [1]; Homo sapiens, GLC4, 2 h) | IC50 (GLC4 cell line [2]; Homo sapiens, GLC4) | IC50 (GLC4 cell line [1]; glc4) | IC50 (GLC4 cell line [2]; glc4) |
| --- | --- | --- | --- | --- |
| COc1cc([C@@H]2c3cc4c(cc3[C@H](O)[C@H]3COC(=O)[C@H]23)OCO4)cc(OC)c1O | 3.1 µM | 0.03 µM | – | – |
| COc1cc([C@@H]2c3cc4c(c(OC)c3[C@H](O)[C@H]3COC(=O)[C@H]23)OCO4)cc(OC)c1OC | 0.25 µM | 0.06 µM | – | – |
| CC1CCC(C(C)C)C(O[C@@H]2OC(=O)[C@H](Cc3ccc4c(c3)OCO4)[C@H]2Cc2ccc3c(c2)OCO3)C1 (stereo partly drawn) | – | 44 µM | – | – |
| COc1cc(C[C@H]2C(=O)O[C@@H](OC3CC(C)CCC3C(C)C)[C@@H]2C(Sc2ccccc2)(Sc2ccccc2)c2ccc3c(c2)OCO3)ccc1OCc1ccccc1 (stereo partly drawn) | – | > 100 µM | – | – |
| COc1cc([C@@H](O)[C@H]2C(=O)O[C@@H](OC3CC(C)CCC3C(C)C)[C@@H]2C(=O)c2ccc3c(c2OC)OCO3)cc(OC)c1OC (stereo partly drawn) | 7.2 µM | 1.7 µM | – | – |
| COc1cc([C@@H](O)[C@H]2C(=O)O[C@@H](OC3CC(C)CCC3C(C)C)[C@@H]2C2(c3ccc4c(c3OC)OCO4)SCCCS2)cc(OC)c1OCc1ccccc1 (stereo partly drawn) | – | 48 µM | – | – |
| COc1cc([C@@H](O)[C@H]2C(=O)O[C@@H](OC3CC(C)CCC3C(C)C)[C@@H]2C2(c3ccc4c(c3OC)OCO4)SCCCS2)cc(OC)c1OC (stereo partly drawn) | 75 µM | 8.8 µM | – | – |
| O=C1C[C@@H](C2(c3ccc4c(c3)OCO4)SCCCS2)CO1 | – | 36 µM | – | – |
| CO[C@@H]1OC(=O)[C@H](Cc2ccc3c(c2)OCO3)[C@H]1C(Sc1ccccc1)(Sc1ccccc1)c1ccc2c(c1)OCO2 | – | > 100 µM | – | – |
| CC1CCC(C(C)C)C(O[C@@H]2OC(=O)[C@H](Cc3ccc4c(c3)OCO4)[C@H]2C(Sc2ccccc2)(Sc2ccccc2)c2ccc3c(c2)OCO3)C1 (stereo partly drawn) | – | 40 µM | – | – |
| COc1cc([C@@H](O)[C@H]2C(=O)O[C@@H](OC3CC(C)CCC3C(C)C)[C@@H]2C2(c3ccc(O)c(O)c3OC)SCCCS2)cc(OC)c1OCc1ccccc1 (stereo partly drawn) | > 100 µM | 10 µM | – | – |
| COc1cc([C@@H]2c3cc4c(cc3[C@H](O[C@@H]3O[C@H](CO)[C@@H](O)[C@H](O)[C@H]3O)[C@H]3COC(=O)[C@H]23)OCO4)cc(OC)c1OC | 58 µM | 10 µM | – | – |
| COc1cc(C[C@H]2C(=O)OC[C@@H]2Cc2ccc3c(c2)OCO3)ccc1O | > 100 µM | 6.5 µM | – | – |
| COc1c(C2([C@@H]3CC(=O)O[C@H]3OC3CC(C)CCC3C(C)C)SCCCS2)ccc2c1OCO2 (stereo partly drawn) | – | 29 µM | – | – |
| COc1ccc(C[C@H]2[C@H](OC3CC(C)CCC3C(C)C)OC(=O)[C@@H]2Cc2ccc(OC)c(OC)c2)cc1OC (stereo partly drawn) | – | 35 µM | – | – |
| COc1c(C2([C@H]3COC(=O)C3)SCCCS2)ccc2c1OCO2 | – | 54 µM | – | – |
| COc1cc([C@@H]2c3cc4c(cc3C[C@H]3COC(=O)[C@@H]32)OCO4)cc(OC)c1OC [DESOXYPODOPHYLLOTOXIN] | 0.12 µM | 0.008 µM | – | – |
| COc1cc([C@@H]2c3cc4c(cc3[C@@H](O[C@@H]3O[C@@H]5CO[C@@H](C)O[C@H]5[C@H](O)[C@H]3O)[C@H]3COC(=O)[C@H]23)OCO4)cc(OC)c1O [ETOPOSIDE] | 4 µM | 0.82 µM | – | – |
| COc1cc([C@@H]2c3cc4c(cc3[C@H](O)[C@H]3COC(=O)[C@H]23)OCO4)cc(OC)c1OC [PODOFILOX] | 0.15 µM | 0.06 µM | – | – |
| COc1cc([C@@H]2c3cc4c(cc3[C@@H](O[C@@H]3O[C@@H]5CO[C@@H](c6cccs6)O[C@H]5[C@H](O)[C@H]3O)[C@H]3COC(=O)[C@H]23)OCO4)cc(OC)c1O [TENIPOSIDE] | 2.8 µM | 0.48 µM | – | – |
| CISPLATIN | – | – | 4.6 µM | 1.1 µM |
